Test results published in ChEMBL document CHEMBL3992532, “Structure-Based Design of Macrocyclic Factor XIa Inhibitors: Discovery of the Macrocyclic Amide Linker” (J Med Chem, 2017).
pKi: −log10 of the molar value.

What was measured:
Coagulation factor XI = Coagulation factor XI (Homo sapiens, UniProt P03951); experiment: Inhibition of human coagulation factor 11a using pyroGlu-Pro-Arg-pNA as substrate after 10 to 120 mins at 37 degC by spectrophotometric method
Procedure, shortened: (§1)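 Purified human proteases, 37 °C; reaction started by adding enzyme to substrate (up to 4× Km) ± inhibitor; compound from DMSO, 1% DMSO final except where noted. […] Buffers: FXIa, chymotrypsin, tPA, plasmin, urokinase in 50 mM HEPES pH 7.4, 145 mM NaCl, 5 mM KCl, 0.1% PEG 8000; FXa, thrombin, trypsin, plasma kallikrein, aPC in 100 mM Na phosphate pH 7.4, 200 mM NaCl, 0.5% PEG 8000; FIXa in 50 mM Tris pH 7.4, 100 mM NaCl, 5 mM CaCl2, 0.5% PEG 8000, 2% DMSO.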

[1] = Half life in Beagle dog at 0.2 mg/kg, iv administered as 10 mins infusion or 0.4 mg/kg, po via gavage administered as cassette dose by LC-MS/MS method; format: ADME, organism-based, Canis lupus familiaris; conditions: in vivo
Procedure, shortened: (§2)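 Dog PK vehicles as footnoted: iv in 70% PEG 400/20% water/10% ethanol; po either 70% PEG 400/20% TPGS/10% ethanol or the same PEG 400/water/ethanol vehicle used for iv.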

[2] = Volume of distribution at steady state in Beagle dog at 0.2 mg/kg, iv administered as 10 mins infusion or 0.4 mg/kg, po via gavage administered as cassette dose by LC-MS/MS method; format: ADME, organism-based, Canis lupus familiaris; conditions: in vivo, read-out: Vdss; procedure, shortened: as §2
Canis familiaris [3] = experiment: Oral bioavailability in Beagle dog at 0.4 mg/kg administered via gavage as cassette dose by LC-MS/MS method; format: ADME, organism-based, Canis lupus familiaris; conditions: in vivo; procedure, shortened: as §2
Canis familiaris [4] = experiment: AUC in Beagle dog at 0.4 mg/kg, po administered via gavage as cassette dose by LC-MS/MS method; format: ADME, organism-based, Canis lupus familiaris; conditions: in vivo; procedure, shortened: as §2
[5] = Half life in dog liver microsomes; format: ADME, Canis lupus familiaris, microsome
Plasma = experiment: Anticoagulant activity in human plasma assessed as concentration required to produce 50% increase in activated partial thromboplastin time; format: functional
Procedure, shortened: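 Citrated (one-tenth volume 0.11 M) plasma from healthy volunteers, spun 2,000 g 10 min, kept on ice; 10 mM DMSO stock diluted in plasma, up to 7 concentrations; aPTT on automated coagulometer, duplicates as mean ratio to baseline; EC1.5x (50% prolongation) by linear interpolation, as total plasma concentration.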

[6] = Half life in human liver microsomes; format: ADME, microsome
Coagulation factor VII = biological target: T1, Coagulation factor VII (Homo sapiens, UniProt P08709); experiment: Inhibition of human coagulation factor 7a using H-(D)-Ile-Pro-Arg-pNA as substrate after 10 to 120 mins at 25 degC by spectrophotometric method
T1 sequence (P08709 whole entry): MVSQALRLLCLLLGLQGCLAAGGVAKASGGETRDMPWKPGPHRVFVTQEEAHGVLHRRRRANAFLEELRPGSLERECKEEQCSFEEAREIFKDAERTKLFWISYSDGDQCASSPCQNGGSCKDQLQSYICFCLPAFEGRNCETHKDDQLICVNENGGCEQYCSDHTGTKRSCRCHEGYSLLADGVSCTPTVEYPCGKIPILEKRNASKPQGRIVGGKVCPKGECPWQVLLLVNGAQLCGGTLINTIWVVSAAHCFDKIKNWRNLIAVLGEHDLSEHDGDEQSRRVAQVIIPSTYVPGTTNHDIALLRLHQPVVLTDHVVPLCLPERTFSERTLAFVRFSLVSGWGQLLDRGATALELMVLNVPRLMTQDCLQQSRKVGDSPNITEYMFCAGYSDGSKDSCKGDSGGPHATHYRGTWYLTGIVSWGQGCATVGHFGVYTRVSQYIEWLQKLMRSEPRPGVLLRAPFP

Coagulation factor IX = Coagulation factor IX (Homo sapiens, UniProt P00740); experiment: Inhibition of human coagulation factor 9a using methylsulfonyl-D-cyclohexylglycyl-Gly-Arg-AMC as substrate after 10 to 120 mins at 37 degC by spectrophotometric method; procedure, shortened: as §1
Coagulation factor X = Coagulation factor X (Homo sapiens, UniProt P00742); experiment: Inhibition of human coagulation factor 10a using N-benzoyl-Ile-Glu-(OH,OMe)-Gly-Arg-pNA as substrate after 10 to 120 mins at 37 degC by spectrophotometric method; procedure, shortened: as §1
Coagulation factor XII = biological target: T2, Coagulation factor XII (Homo sapiens, UniProt P00748); experiment: Inhibition of human coagulation factor 12a using H-(D)-CHT-Gly-Arg-pNA as substrate after 10 to 120 mins at 25 degC by spectrophotometric method
T2 sequence (P00748 whole entry): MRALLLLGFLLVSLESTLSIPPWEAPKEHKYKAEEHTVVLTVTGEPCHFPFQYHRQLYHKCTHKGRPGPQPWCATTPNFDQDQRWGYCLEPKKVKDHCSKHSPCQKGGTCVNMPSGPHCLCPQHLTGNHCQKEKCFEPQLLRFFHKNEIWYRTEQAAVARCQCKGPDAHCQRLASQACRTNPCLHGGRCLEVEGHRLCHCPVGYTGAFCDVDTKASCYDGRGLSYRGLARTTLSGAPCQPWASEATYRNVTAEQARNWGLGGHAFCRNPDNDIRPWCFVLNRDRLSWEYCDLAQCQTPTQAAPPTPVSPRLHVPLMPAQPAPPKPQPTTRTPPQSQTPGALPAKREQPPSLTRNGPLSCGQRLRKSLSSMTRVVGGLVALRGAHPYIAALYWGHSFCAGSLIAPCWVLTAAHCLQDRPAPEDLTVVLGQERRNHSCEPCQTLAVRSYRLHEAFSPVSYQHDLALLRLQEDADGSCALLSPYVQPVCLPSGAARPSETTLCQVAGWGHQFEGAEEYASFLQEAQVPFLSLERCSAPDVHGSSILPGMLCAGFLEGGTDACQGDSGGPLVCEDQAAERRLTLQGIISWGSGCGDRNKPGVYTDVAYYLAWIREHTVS

Prothrombin = Prothrombin (Homo sapiens, UniProt P00734); experiment: Inhibition of human thrombin using pyroGlu-Pro-Arg-pNA as substrate after 10 to 120 mins at 37 degC by spectrophotometric method; procedure, shortened: as §1
[7] = Inhibition of human trypsin using N-benzoyl-Ile-Glu-(OH,OMe)-Gly-Arg-pNA as substrate after 10 to 120 mins at 37 degC by spectrophotometric method; procedure, shortened: as §1
Plasma kallikrein = Plasma kallikrein (Homo sapiens, UniProt P03952); experiment: Inhibition of human plasma kallikrein using H-(D)-Pro-Phe-Arg-pNA as substrate after 10 to 120 mins at 37 degC by spectrophotometric method; procedure, shortened: as §1
[8] = biological target: Vitamin K-dependent protein C (Homo sapiens, UniProt P04070); experiment: Inhibition of human activated protein C using pyroGlu-Pro-Arg-pNA as substrate after 10 to 120 mins at 37 degC by spectrophotometric method; procedure, shortened: as §1
Plasminogen = Plasminogen (Homo sapiens, UniProt P00747); experiment: Inhibition of human plasmin using H-(D)-Val-Leu-LyspNA as substrate after 10 to 120 mins at 37 degC by spectrophotometric method; procedure, shortened: as §1
[9] = biological target: Tissue-type plasminogen activator (Homo sapiens, UniProt P00750); experiment: Inhibition of human tissue plasminogen activator using methylsulfonyl-D-cyclohexylalanyl-GlyArg-pNA as substrate after 10 to 120 mins at 37 degC by spectrophotometric method; procedure, shortened: as §1
[10] = biological target: Urokinase-type plasminogen activator (Homo sapiens, UniProt P00749); experiment: Inhibition of human urokinase using pyro-Glu-Gly-Arg-pNA as substrate after 10 to 120 mins at 37 degC by spectrophotometric method; procedure, shortened: as §1
[11] = Inhibition of human chymotrypsin using MeO-SucArg-Pro-Tyr-pNA as substrate after 10 to 120 mins at 37 degC by spectrophotometric method; procedure, shortened: as §1
[12] = Half life in Beagle dog at 0.2 mg/kg, iv administered as 10 mins infusion or 0.23 mg/kg, po via gavage administered as cassette dose by LC-MS/MS method; format: ADME, organism-based, Canis lupus familiaris; conditions: in vivo; procedure, shortened: as §2
[13] = Volume of distribution at steady state in Beagle dog at 0.2 mg/kg, iv administered as 10 mins infusion or 0.23 mg/kg, po via gavage administered as cassette dose by LC-MS/MS method; format: ADME, organism-based, Canis lupus familiaris; conditions: in vivo, read-out: Vdss; procedure, shortened: as §2
Canis familiaris [14] = experiment: Oral bioavailability in Beagle dog at 0.23 mg/kg administered via gavage as cassette dose by LC-MS/MS method; format: ADME, organism-based, Canis lupus familiaris; conditions: in vivo; procedure, shortened: as §2
Canis familiaris [15] = experiment: AUC in Beagle dog at 0.23 mg/kg, po administered via gavage as cassette dose by LC-MS/MS method; format: ADME, organism-based, Canis lupus familiaris; conditions: in vivo; procedure, shortened: as §2
[16] = Protein binding in dog plasma; format: ADME, cell-free, Canis lupus familiaris; conditions: read-out: PPB (converted)
[17] = Half life in Beagle dog at 0.19 mg/kg, iv administered as 10 mins infusion or 0.32 mg/kg, po via gavage administered as cassette dose by LC-MS/MS method; format: ADME, organism-based, Canis lupus familiaris; conditions: in vivo; procedure, shortened: as §2
[18] = Volume of distribution at steady state in Beagle dog at 0.19 mg/kg, iv administered as 10 mins infusion or 0.32 mg/kg, po via gavage administered as cassette dose by LC-MS/MS method; format: ADME, organism-based, Canis lupus familiaris; conditions: in vivo, read-out: Vdss; procedure, shortened: as §2
Canis familiaris [19] = experiment: Oral bioavailability in Beagle dog at 0.32 mg/kg administered via gavage as cassette dose by LC-MS/MS method; format: ADME, organism-based, Canis lupus familiaris; conditions: in vivo; procedure, shortened: as §2
Canis familiaris [20] = experiment: AUC in Beagle dog at 0.32 mg/kg, po administered via gavage as cassette dose by LC-MS/MS method; format: ADME, organism-based, Canis lupus familiaris; conditions: in vivo; procedure, shortened: as §2
[21] = Permeability from apical to basolateral side in human Caco2 cells; format: ADME, cell-based; conditions: Caco-2, read-out: permeability
Canis familiaris [22] = experiment: Half life in Beagle dog at 0.2 mg/kg, iv administered as 10 mins infusion or 0.35 mg/kg, po via gavage administered as cassette dose by LC-MS/MS method; format: ADME, organism-based, Canis lupus familiaris; conditions: in vivo; procedure, shortened: as §2
Canis familiaris [23] = experiment: Volume of distribution at steady state in Beagle dog at 0.2 mg/kg, iv administered as 10 mins infusion or 0.35 mg/kg, po via gavage administered as cassette dose by LC-MS/MS method; format: ADME, organism-based, Canis lupus familiaris; conditions: in vivo; procedure, shortened: as §2
[24] = Oral bioavailability in Beagle dog at 0.35 mg/kg administered via gavage as cassette dose by LC-MS/MS method; format: ADME, organism-based, Canis lupus familiaris; conditions: in vivo; procedure, shortened: as §2

Coagulation factor XI, sequence (P03951 19-387 limits assumed): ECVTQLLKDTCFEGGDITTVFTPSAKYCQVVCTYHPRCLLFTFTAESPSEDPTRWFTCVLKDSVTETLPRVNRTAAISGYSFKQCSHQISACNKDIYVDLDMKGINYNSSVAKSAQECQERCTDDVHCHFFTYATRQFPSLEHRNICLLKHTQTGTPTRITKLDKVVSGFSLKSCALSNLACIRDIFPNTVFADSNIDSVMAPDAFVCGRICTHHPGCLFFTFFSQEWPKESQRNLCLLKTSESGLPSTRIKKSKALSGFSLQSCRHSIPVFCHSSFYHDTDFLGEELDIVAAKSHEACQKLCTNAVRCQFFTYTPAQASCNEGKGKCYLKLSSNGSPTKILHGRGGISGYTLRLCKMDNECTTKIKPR
Coagulation factor XI, sequence (P03951 388-625 limits assumed): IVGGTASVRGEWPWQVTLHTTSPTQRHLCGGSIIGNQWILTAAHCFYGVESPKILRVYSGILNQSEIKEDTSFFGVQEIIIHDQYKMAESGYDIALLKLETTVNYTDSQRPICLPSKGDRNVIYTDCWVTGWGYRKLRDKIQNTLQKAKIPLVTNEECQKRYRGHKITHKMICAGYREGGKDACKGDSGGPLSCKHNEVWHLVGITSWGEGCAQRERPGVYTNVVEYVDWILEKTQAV
Coagulation factor IX, sequence (P00740 47-191 limits assumed): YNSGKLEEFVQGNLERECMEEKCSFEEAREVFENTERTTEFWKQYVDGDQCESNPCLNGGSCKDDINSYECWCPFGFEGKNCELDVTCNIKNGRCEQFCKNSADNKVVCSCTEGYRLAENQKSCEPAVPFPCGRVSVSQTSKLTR
Coagulation factor IX, sequence (P00740 227-461 limits assumed): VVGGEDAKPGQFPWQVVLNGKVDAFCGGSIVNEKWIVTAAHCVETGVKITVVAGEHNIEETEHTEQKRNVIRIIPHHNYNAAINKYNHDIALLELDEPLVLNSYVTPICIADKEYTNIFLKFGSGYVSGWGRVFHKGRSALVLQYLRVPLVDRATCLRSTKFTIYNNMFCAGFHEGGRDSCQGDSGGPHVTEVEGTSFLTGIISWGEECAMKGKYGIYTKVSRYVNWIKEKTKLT
Plasma kallikrein, sequence (P03952 20-390 limits assumed): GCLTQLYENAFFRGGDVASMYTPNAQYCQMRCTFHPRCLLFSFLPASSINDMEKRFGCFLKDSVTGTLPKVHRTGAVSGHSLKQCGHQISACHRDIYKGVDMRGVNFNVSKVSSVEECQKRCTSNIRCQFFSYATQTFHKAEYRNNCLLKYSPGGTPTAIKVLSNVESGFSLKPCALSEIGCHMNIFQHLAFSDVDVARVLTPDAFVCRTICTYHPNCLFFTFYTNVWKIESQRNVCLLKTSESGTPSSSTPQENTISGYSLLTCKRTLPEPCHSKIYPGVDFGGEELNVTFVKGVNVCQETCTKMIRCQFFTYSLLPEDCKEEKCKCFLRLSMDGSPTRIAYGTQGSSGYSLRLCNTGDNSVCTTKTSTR
Plasma kallikrein, sequence (P03952 391-638 limits assumed): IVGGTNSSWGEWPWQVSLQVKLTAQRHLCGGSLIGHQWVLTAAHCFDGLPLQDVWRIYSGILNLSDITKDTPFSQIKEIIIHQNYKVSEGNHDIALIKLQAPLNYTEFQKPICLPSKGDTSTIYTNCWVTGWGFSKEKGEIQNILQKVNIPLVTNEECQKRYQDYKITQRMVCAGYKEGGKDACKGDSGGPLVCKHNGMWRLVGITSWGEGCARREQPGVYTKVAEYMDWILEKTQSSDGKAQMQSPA
Tissue-type plasminogen activator, sequence (P00750 whole entry): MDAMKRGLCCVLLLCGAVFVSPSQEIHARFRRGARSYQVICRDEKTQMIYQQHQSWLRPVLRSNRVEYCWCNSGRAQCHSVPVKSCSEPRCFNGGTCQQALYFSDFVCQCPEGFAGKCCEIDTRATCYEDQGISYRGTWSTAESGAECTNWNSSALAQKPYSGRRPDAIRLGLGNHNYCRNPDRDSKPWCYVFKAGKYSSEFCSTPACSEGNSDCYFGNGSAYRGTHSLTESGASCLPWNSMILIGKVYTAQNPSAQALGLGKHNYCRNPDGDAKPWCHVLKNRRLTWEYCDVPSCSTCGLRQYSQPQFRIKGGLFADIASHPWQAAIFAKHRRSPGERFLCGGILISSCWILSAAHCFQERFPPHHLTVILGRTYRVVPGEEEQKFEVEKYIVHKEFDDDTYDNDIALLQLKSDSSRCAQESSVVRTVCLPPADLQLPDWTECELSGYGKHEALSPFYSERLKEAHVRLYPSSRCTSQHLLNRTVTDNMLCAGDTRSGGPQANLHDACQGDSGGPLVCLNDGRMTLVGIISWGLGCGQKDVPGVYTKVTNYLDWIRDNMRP
Vitamin K-dependent protein C, sequence (P04070 43-197 limits assumed): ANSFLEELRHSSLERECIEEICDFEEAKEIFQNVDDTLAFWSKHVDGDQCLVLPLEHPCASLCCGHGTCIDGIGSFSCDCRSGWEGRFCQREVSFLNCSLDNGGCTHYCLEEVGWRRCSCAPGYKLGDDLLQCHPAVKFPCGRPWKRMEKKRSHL
Vitamin K-dependent protein C, sequence (P04070 212-461 limits assumed): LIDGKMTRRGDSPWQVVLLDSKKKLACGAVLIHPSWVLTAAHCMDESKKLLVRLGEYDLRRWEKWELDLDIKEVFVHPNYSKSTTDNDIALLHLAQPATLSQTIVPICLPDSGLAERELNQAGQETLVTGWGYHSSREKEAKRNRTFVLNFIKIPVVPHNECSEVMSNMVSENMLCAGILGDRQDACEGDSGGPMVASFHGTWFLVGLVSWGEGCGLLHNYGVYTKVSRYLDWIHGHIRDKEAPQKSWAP
Coagulation factor X, sequence (P00742 41-179 limits assumed): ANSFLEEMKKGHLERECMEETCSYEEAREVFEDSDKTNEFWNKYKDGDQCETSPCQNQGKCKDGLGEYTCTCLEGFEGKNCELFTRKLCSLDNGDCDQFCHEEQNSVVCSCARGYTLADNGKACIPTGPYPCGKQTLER
Coagulation factor X, sequence (P00742 235-488 limits assumed): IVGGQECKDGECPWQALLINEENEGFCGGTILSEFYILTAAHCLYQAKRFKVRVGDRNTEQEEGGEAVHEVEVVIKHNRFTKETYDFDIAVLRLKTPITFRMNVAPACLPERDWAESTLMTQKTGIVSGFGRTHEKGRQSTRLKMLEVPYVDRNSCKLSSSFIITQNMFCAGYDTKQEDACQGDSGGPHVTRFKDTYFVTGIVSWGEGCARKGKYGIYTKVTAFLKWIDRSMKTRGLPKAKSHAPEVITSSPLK
Plasminogen, sequence (P00747 97-580 limits assumed): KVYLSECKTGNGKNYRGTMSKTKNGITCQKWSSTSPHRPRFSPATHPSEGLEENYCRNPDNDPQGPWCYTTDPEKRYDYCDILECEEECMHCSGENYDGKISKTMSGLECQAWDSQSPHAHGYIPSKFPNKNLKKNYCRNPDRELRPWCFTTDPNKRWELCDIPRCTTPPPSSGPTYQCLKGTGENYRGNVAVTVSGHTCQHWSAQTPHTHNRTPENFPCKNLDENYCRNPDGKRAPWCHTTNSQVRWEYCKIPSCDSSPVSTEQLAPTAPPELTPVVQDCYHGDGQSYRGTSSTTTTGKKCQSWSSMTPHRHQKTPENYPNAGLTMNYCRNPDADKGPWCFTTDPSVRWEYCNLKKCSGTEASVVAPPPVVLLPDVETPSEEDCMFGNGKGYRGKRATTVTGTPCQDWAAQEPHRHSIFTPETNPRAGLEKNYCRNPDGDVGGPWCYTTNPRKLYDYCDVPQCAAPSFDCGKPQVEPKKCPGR
Plasminogen, sequence (P00747 581-810 limits assumed): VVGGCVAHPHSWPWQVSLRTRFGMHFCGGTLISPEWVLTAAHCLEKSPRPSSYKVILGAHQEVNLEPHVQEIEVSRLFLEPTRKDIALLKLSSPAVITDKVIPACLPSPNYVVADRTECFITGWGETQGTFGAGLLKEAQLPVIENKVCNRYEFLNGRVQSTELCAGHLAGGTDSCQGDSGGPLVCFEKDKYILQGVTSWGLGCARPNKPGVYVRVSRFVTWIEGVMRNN

## COC(=O)Nc1ccc2c(c1)OCCCCCC[C@H](NC(=O)/C=C/c1cc(Cl)ccc1-n1cnnn1)c1nc-2c[nH]1
Coagulation factor XI
  pKi: 6.80
[1]
  half-life: 126 min
[2]
  Vd: 2.2 L/kg
Canis familiaris [3]
  F: 17%
Canis familiaris [4]
  AUC: 119 nM·h
[5]
  half-life: 88 min

## COC(=O)Nc1ccc2c(c1)NC(=O)CCCC[C@H](NC(=O)/C=C/c1cc(Cl)ccc1-n1cnnn1)c1nc-2c[nH]1
Coagulation factor XI
  pKi: 9.00
Plasma
  EC1.5: 0.3 µM
[6]
  half-life: 90 min
Coagulation factor VII
  pKi: 5.50
Coagulation factor IX
  pKi: < 4.57
Coagulation factor X
  pKi: < 4.88
Coagulation factor XII
  pKi: < 5.52
Prothrombin
  pKi: < 4.94
[7]
  pKi: 5.08
Plasma kallikrein
  pKi: 7.15
[8]
  pKi: < 4.67
Plasminogen
  pKi: < 4.82
[9]
  pKi: < 5.21
[10]
  pKi: < 4.82
[11]
  pKi: 5.40
[12]
  half-life: 60 min
[13]
  Vd: 0.8 L/kg
Canis familiaris [14]
  F: 6%
Canis familiaris [15]
  AUC: 21 nM·h
[5]
  half-life: > 120 min
[16]
  fraction unbound: 0.098

## COC(=O)Nc1ccc2c(c1)NC(=O)CC/C=C/C[C@H](NC(=O)/C=C/c1cc(Cl)ccc1-n1cnnn1)c1nc-2c[nH]1
Plasma
  EC1.5: 0.27 µM
[6]
  half-life: 41 min
Coagulation factor VII
  pKi: 5.78
Coagulation factor IX
  pKi: < 4.57
Coagulation factor X
  pKi: < 4.88
Coagulation factor XII
  pKi: < 5.52
Prothrombin
  pKi: < 4.94
[7]
  pKi: 5.82
Plasma kallikrein
  pKi: 7.80
[8]
  pKi: < 4.67
Plasminogen
  pKi: < 4.85
[9]
  pKi: < 5.21
[10]
  pKi: 5.30
[11]
  pKi: 5.82
[17]
  half-life: 72 min
[18]
  Vd: 1.8 L/kg
Canis familiaris [19]
  F: 1%
Canis familiaris [20]
  AUC: 2.5 nM·h
[5]
  half-life: > 120 min
[16]
  fraction unbound: 0.085
[21]
  Papp A→B: < 1.5 ×10⁻⁶ cm/s

## COC(=O)Nc1ccc2c(c1)NC(=O)CCCCC[C@H](NC(=O)/C=C/c1cc(Cl)ccc1-n1cnnn1)c1nc-2c[nH]1
Coagulation factor XI
  pKi: 8.49
Plasma
  EC1.5: 1.2 µM
[6]
  half-life: 34 min
Canis familiaris [22]
  t1/2: 1.1 h
Canis familiaris [23]
  Vdss: 3.9 L/kg
[24]
  bioavailability: 0%
[5]
  half-life: > 120 min
[16]
  fraction unbound: 0.066
[21]
  Papp A→B: < 1.5 ×10⁻⁶ cm/s
